The source made the active and inactive calls. No cut-off for these calls is given here.
Key:
CCRF-CEM = experiment: Cytotoxicity against human CEM cells at 100 uM after 72 hrs by MTT assay; type: cell-based
Outline: (§1)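 MTT viability readout in CEM and Jurkat cells after 72 h incubation with compounds up to 100 µM; EC50 derived where applicable.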

[1] = test system: Human immunodeficiency virus 1; experiment: Antiviral activity against HIV1 infected in human CEM cells assessed as compound uptake after 3 hrs by fluorescence assay; type: functional, CCRF-CEM
Outline: (§2)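 Jurkat or CEM cells (2.5 × 10⁶/well) incubated in HBSS with compound at 100 µM, 3 h, 37 °C. Cells separated from medium by centrifugation through water-impermeable silicone-oil barrier, pellet lysed overnight in 0.1 M glycine–HCl pH 3.0, spun 5 min at 5600g. Compound in supernatant quantified by fluorescence at pH 3 against per-compound titration curve; reported as % uptake.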

Jurkat [2] = experiment: Cytotoxicity against human Jurkat cells at 100 uM after 72 hrs by MTT assay; type: cell-based; outline: as §1
[3] = test system: Human immunodeficiency virus 1; experiment: Antiviral activity against HIV1 infected in human Jurkat cells assessed as compound uptake after 3 hrs by fluorescence assay; type: functional; design: concentration or dose not given beside the values; outline: as §2
[4] = (§3) Inhibition of HIV Tat/TAR complex formation by fluorescence quenching assay; design: species or system Human immunodeficiency virus
[5] = Aqueous solubility in buffer; type: physicochemical
Jurkat [6] = experiment: Cytotoxicity against human Jurkat cells after 72 hrs by MTT assay; type: cell-based; outline: as §1
[7] = test system: Human immunodeficiency virus 1; experiment: Antiviral activity against HIV1 infected in human Jurkat cells assessed as compound uptake after 3 hrs by fluorescence assay in presence of lipofectamine; type: functional
[8] = test system: Human immunodeficiency virus; experiment: as §3

Compound | Activity (CCRF-CEM) | Activity [1] [%] | Activity (Jurkat [2]) | Activity [3] [%] | Ki [4] [nM] | solubility [5] | EC50 (Jurkat [6]) [nM] | Activity [7] | Activity [8]
COc1cc(OC)c2c(=O)cc(-c3ccc(OCCCN4CCCCC4)c(N)c3)n(C)c2c1 | Non-toxic | 1.8 | Non-toxic | 0.94 | 1950 | Soluble |  |  | 
COc1cc(OC)c2c(=O)cc(-c3ccc(OCCCN4CCCCC4)cc3)n(C)c2c1 |  |  |  | 3.27 | 1020 | Soluble | 94700 |  | 
COc1cc(OC)c2c(=O)cc(-c3ccc(OCCCN4CCN(C)CC4)c(N)c3)n(C)c2c1 | Non-toxic | 1.1 | Non-toxic | 0.82 | 1580 | Soluble |  |  | 
COc1cc(OC)c2c(=O)cc(-c3ccc(OCCCN4CCCCC4)c(NC(=O)CCCN(C)C)c3)n(C)c2c1 | Non-toxic |  | Non-toxic |  | 2600 | Soluble |  |  | 
Cn1cc(C(=O)O)c(=O)c2cc(N)c(N3CCN(c4ccccn4)CC3)cc21 | Non-toxic | 7.5 | Non-toxic | 23.2 | 2180 | Soluble |  | <=40% | 
COc1cc(OC)c2c(=O)cc(-c3ccc(OCCCN4CCN(C)CC4)c(NC(=O)CCCN(C)C)c3)n(C)c2c1 | Non-toxic |  | Non-toxic |  |  | Soluble |  |  | inactive
COc1cc(OC)c2c(=O)cc(-c3ccc(OCCCN)c(NC(=O)CCCN(C)C)c3)n(C)c2c1 | Non-toxic | 1.2 | Non-toxic | 0.67 | 3030 | Soluble |  |  | 
COc1cc(OC)c2c(=O)cc(-c3ccc(OCCCN)c(N)c3)n(C)c2c1 | Non-toxic |  | Non-toxic |  | 3850 | Soluble |  |  | 
COc1cc(OC)c2c(=O)cc(-c3ccc(OCCCN)c(NC(=O)CCc4cccnc4)c3)n(C)c2c1 | Non-toxic |  | Non-toxic |  |  | Soluble |  |  | inactive
COc1cc(OC)c2c(=O)cc(-c3ccc(O)c(N)c3)n(C)c2c1 | Non-toxic |  | Non-toxic | 25 |  | Soluble |  |  | inactive

Reference: ChEMBL document CHEMBL1143285, “Synthesis and biological evaluation of 2-phenylquinolones targeted at Tat/TAR recognition” (Bioorg Med Chem Lett, 2009)
